Measured values from PubChem BioAssay AID588417 (The Scripps Research Institute Molecular Screening Center, 2011).
Activity calls are given as the source filed them.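 How the source made its calls: active means IC50 at or below 1 µM; inactive means IC50 above 1 µM.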

Target: Protein-arginine deiminase type-4 (Homo sapiens) (UniProt Q9UM07)
Assay: PAD4 enzyme inhibition, citrulline production – biochemical, colorimetric substrate assay, assay provider data, 0-15 µM, late-stage follow-up (AID 588417)
Conditions: recombinant PAD4, BAEE substrate, citrulline colorimetric absorbance
Summary of the method: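 Test system: recombinant PAD4 protein / Input: 0.2 µM PAD4 / Signal: colorimetric citrulline detection, 540 nm absorbance / Buffer or medium: Tris-HCl pH 7.6, CaCl2 and DTT / Reagent: BAEE substrate at 10 mM / Timing: 15 min pretreatment plus 15 min reaction, 37 °C / Repeats: two replicates per concentration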

Sequence of Protein-arginine deiminase type-4 (Homo sapiens) (Q9UM07 whole entry, looked up): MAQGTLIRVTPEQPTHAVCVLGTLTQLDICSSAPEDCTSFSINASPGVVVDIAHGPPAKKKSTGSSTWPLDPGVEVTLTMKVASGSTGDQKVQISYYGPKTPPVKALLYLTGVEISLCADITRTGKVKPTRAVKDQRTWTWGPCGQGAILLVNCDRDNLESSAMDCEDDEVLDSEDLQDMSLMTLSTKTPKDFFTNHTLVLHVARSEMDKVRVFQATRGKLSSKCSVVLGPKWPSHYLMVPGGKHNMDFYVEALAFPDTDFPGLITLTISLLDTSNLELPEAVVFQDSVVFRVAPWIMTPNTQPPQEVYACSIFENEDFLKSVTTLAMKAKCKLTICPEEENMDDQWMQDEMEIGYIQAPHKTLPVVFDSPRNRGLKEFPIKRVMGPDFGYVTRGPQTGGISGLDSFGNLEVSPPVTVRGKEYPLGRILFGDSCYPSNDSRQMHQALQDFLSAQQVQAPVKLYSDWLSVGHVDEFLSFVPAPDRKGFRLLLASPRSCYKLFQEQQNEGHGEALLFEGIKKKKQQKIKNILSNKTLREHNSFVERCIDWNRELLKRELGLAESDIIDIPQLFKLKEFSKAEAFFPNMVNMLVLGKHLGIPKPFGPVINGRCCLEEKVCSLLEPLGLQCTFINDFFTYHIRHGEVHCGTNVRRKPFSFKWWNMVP

COC1=C(Br)C(=O)c2nc(-c3ccccn3)ccc2C1=O
IC50: inactive
